Assay outcomes deposited in PubChem BioAssay by several laboratories.
Only some compounds are listed: those with a hit (about 4.7% of all), similar ones and a draw of the others.
NR3A LBD binder: modulates the human NR3A ligand-binding domain | NR3A LBD differential scanning fluorimetry, Tm shift; 0% = protein alone, 100% = glycine-bound protein | Tm shift relative to glycine control, % at 25 µM | 2.5% of 340,000 active | AID 1259313;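 active = melting temperature shift of at least 10% of the positive control shift, at one fixed dose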
SKN-1 inh: blocks SKN-1 activity in C. elegans | C. elegans VP596 Pgst-4::GFP/RFP ratio, acrylamide-induced, 24 h | inhibition, % at 21.8 µM | 0.49% of 360,000 active;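 active = interference check ratio from 0.5 to 1.5 plus GFP to RFP signal ratio inhibition reaching or exceeding a fixed threshold, cut at about 30% in these data, passing the limit was not always enough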
MT1-MMP act inh: inhibitors of human MT1-MMP activation; GFP/RFP ratio change, % at 20 µM; 0.061% of 360,000 active; HT1080 RFP-PRO-GFP cells, GFP/RFP ratio fluorescence, overnight; percent of plate control window, DMSO zero; P50281;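 active = GFP/RFP ratio change of at least 30% with cell ATP level not reduced by more than half and red fluorescence within 50% of control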
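Assay system – RFP-PRO-GFP reporter HT1080 cells · Compound dosing – single dose of 20 µM compound, 1% DMSO final · Incubation – overnight compound exposure at 37 °C · Measure – GFP/RFP fluorescence ratio · Benchmarks – DMSO wells and RFP-L50D-GFP cells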
ADAM10 inh: inhibitors of human ADAM10; O14672; recombinant ADAM10, EDANS/DABCYL FRET peptide cleavage, 3 h; inhibition, % at 7 µM; 0.62% of 370,000 active; AID 720582;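 active = inhibition above a per-campaign cutoff equal to the mean of compounds falling between control-based bounds plus 3 SD, cut at about 20% in these data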;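 also: 0% = DMSO wells while the 100% control is not disclosed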
Target sequence (O14672 214-748 limits assumed): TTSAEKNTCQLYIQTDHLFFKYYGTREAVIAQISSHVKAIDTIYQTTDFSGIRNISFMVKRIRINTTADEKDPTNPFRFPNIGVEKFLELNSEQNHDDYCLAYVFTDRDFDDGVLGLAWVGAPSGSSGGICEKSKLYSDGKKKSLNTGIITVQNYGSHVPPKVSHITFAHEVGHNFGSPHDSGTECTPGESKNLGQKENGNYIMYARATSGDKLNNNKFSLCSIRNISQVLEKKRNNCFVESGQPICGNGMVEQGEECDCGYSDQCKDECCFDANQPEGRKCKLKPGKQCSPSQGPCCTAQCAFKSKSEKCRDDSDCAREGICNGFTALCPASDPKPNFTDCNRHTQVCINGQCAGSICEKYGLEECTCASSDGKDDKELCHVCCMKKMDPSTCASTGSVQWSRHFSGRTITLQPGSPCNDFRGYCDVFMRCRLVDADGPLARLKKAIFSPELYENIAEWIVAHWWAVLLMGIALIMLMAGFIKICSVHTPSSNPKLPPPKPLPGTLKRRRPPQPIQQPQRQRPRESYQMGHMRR
ADAM17 inh: ADAM17 inhibition, QFRET primary screen; recombinant ADAM17, EDANS/DABCYL FRET peptide cleavage; 0.83% of 370,000 active; inhibition, % at 6.95 µM;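 active = inhibition above the mean of compounds lying between control limits plus 3 SD, set per campaign, cut at about 8.5% in these data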;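 also: 0% = DMSO-only wells as the low control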
MPTP inh: blocks calcium-induced mitochondrial swelling; inhibition, % at 10 µM; 1.4% of 360,000 active; isolated mouse mitochondria, Ca2+ swelling absorbance, 30 min;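 active = inhibition of 50% or more, scaled per plate between neutral and stimulator controls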;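 also: 0% = DMSO wells given calcium and 100% = 1 mM EGTA wells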
MPTP counter: mitochondrial membrane potential, counter-screen. shares compounds with MPTP inh. 78% of 5,000 active. inhibition, % at 10 µM. isolated mitochondria, Rhodamine 123 fluorescence; in the data active = inhibition above about 22%;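 also: 0% = DMSO vehicle and 100% = positive control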
MPTP abs DR: MPTP inhibition, dose response swelling confirmation; 58% of 780 active; IC50, µM; shares compounds with MPTP inh; isolated mitochondria swelling, absorbance; in the data active = IC50 below about 20 µM
MPTP counter DR: MPTP inhibitor counter-screen activity, dose response; shares compounds with MPTP inh; isolated mitochondria counterscreen, fluorescence read-out; 49% of 780 active; IC50, µM; AID 651564; in the data active = IC50 below about 80 µM
Active calls of the source: *; i = inactive; nt = not tested or not shown.

SMILES	NR3A LBD binder	SKN-1 inh	MT1-MMP act inh	ADAM10 inh	ADAM17 inh	MPTP inh	MPTP counter	others
Cc1nonc1NC(=O)CSc1nc(C23CC4CC(CC(C4)C2)C3)nc2ccccc12	17.5*	-4.5	3.0	-2.8	-4.5	79.2*	72.3*
COc1ccc(Cl)c(N2CCN(CCCNC(=O)Nc3ccc(C)cc3)CC2)c1	1.8	28.5	-4.7	2.6	-1.6	80.3*	-9.5	MPTP abs DR=9.41*;MPTP counter DR=36.5*
CC(C)(C)OC(=O)NCCCCCc1cn(CC(=O)NCCCCCCCCCCC(=O)N2CCN(C(=O)OC(C)(C)C)CC2)nn1	0.6	-13.3	8.7	17.9	8.4	94.3*	-1.5	MPTP abs DR=1.99*;MPTP counter DR=<2.5*
CN1CCN(NC(=O)c2cn(-c3ccccc3)nc2-c2cccs2)CC1	-2.2	-3.1	-0.9	-2.0	-0.5	0.9	nt
CN(C)c1nn(C(=O)Nc2cccc(C(F)(F)F)c2)cc1-c1ccccc1	-3.1	1.5	-0.4	-4.5	-3.8	90.4*	100.7*
O=C(Cc1ccccc1)NNC(=O)Nc1cccc(Cl)c1	2.8	5.9	-1.8	-2.4	3.6	-0.5	nt
Cc1ccc(-c2nnc(SCC(=O)N(C)C)nc2-c2ccc(C)cc2)cc1	0.6	-3.4	-5.2	-2.8	-1.4	72.7*	-0.7	MPTP abs DR=17.4*;MPTP counter DR=>80
COc1ccc(Cl)cc1N1CCN(CCNC(=O)Nc2ccccc2C)CC1	-7.9	-19.2	0.6	15.1	3.7	93.8*	-7.3	MPTP abs DR=i;MPTP counter DR=32.1*
CC1=NN(C(=O)c2ccc(Br)cc2)C(O)(C(F)(F)OC(F)(F)F)C1 (configuration not stated)	-2.8	-14.6	4.8	2.0	-3.1	68.0*	77.8*
CCN(CC)S(=O)(=O)c1ccc(C)c(NC(=O)CNc2cccc(S(=O)(=O)N3CCCC3)c2)c1	0.7	19.2	-7.8	-2.2	3.3	0.7	nt
O=C(Nc1cccc(Br)c1)Oc1cccc2cccnc12	nt	12.0	7.1	-8.4	-3.7	75.4*	101.8*
COc1cccc(CNC(=O)c2cc3c(C)nc4ccccc4c3o2)c1	-8.7	4.0	-3.8	-17.8	0.4	59.9*	33.6*
O=S(=O)(NC1CCCCC1Sc1ncccn1)c1ccccc1 (configuration not stated)	3.4	7.0	3.1	7.7	4.8	0.0	nt
FC(F)(F)c1ccccc1NC(=S)Nc1cccc(Cl)c1	13.9*	7.2	-0.1	7.1	-0.9	97.4*	88.6*
CCCNC(=O)C(Cc1cccc(OC)c1)NC(=O)c1ccc(C#N)cc1 (configuration not stated)	-0.6	28.7	1.5	3.0	-1.3	-1.9	nt
O=C(CSc1nc(-c2ccc(Cl)cc2)cs1)Nc1cccc([N+](=O)[O-])c1	26.6*	0.9	0.2	8.1	7.8	84.5*	79.9*
CCOC(=O)c1ccc(-n2[nH]c(-c3ccccc3)cc2=O)cc1	-4.6	5.9	-10.0	12.5	4.3	88.4*	78.6*
Nc1nonc1N/N=C/c1c(O)ccc2ccccc12	24.9*	2.3	3.6	14.3	2.7	55.5*	73.8*
Cc1c(OCC(F)(F)F)ccnc1CS(=O)c1nc2ccccc2[nH]1 (configuration not stated)	2.8	-9.8	1.8	-112.9	-29.0	0.5	nt
O=C(NCCCN1CCCC1=O)Nc1ccc(F)c(Cl)c1	-1.5	-3.3	-0.4	13.3	0.8	84.2*	92.1*
Cc1oc(-c2ccc(F)cc2F)nc1CN1CCN(C(=O)c2ccco2)CC1	nt	2.1	3.0	-10.8	-3.7	0.1	nt
CC(C)c1ccc(NC(=S)NC2CCCCCC2)cc1	-1.4	0.5	1.4	3.4	-2.4	73.8*	87.0*
CC(C)(C)c1cc(C(=O)NNC(=O)Nc2cccc(Cl)c2)n(Cc2ccccc2)n1	5.4	-5.9	2.0	0.3	-1.0	71.2*	79.0*
Cc1cc(NC(=O)c2ccc(F)cc2F)n(-c2nc3ccccc3[nH]2)n1	1.5	2.4	1.6	nt	nt	1.3	nt
CCc1ccccc1N=Cc1c(C)c(C#N)c2[nH]c3ccccc3n2c1=O	-1.8	16.2	-9.1	-20.5	-10.2	37.1	nt
SMILES	NR3A LBD binder	SKN-1 inh	MT1-MMP act inh	ADAM10 inh	ADAM17 inh	MPTP inh	MPTP counter	others
CC(C)C[C@@H]1COc2cccc(NC3CC3)c2S(=O)(=O)N1	nt	nt	nt	-6.0	0.3	nt	nt
Cc1ccc(NC(=O)C(CC(C)C)NC(=O)C2CCC(C)CC2)nc1 (configuration not stated)	0.3	8.4	-10.4	-15.3	-5.3	-0.5	nt
COc1cccc(C(C)(O)c2nc(-c3ccc(N(C)C)cc3)cs2)c1 (configuration not stated)	nt	27.2	1.0	16.8	5.8	98.6*	90.9*
CCOC(=O)c1ccc(S(=O)(=O)N2CCN(S(=O)(=O)CC)CC2)cc1	3.1	25.8	1.0	-11.8	-2.1	60.3*	-0.5	MPTP abs DR=>100;MPTP counter DR=>80
CN1C(C(=O)Nc2ccc(OC(F)(F)F)cc2)=CC(c2ccc3c(c2)OCO3)=NS1(=O)=O	5.5	9.5	1.0	-7.8	-0.1	90.4*	78.2*
S=C(Nc1ccc(Cl)c(Cl)c1)NC1CCCCC1	23.0*	4.8	-7.2	nt	nt	96.4*	75.2*
c1ccc(CSc2ncnc3c2ncn3C2CCCCO2)cc1 (configuration not stated)	-3.4	21.0	4.6	5.0	-2.4	0.0	nt
CC(=O)N1CCN(c2ccc(Oc3ccc([N+](=O)[O-])c(C(F)(F)F)c3)cc2)CC1	7.8	6.6	-13.7	nt	nt	80.2*	75.7*
N#Cc1ccc(NC(=O)Nc2cccc(C#N)c2)cc1	26.5*	4.6	-0.9	11.4	-2.2	72.0*	100.0*
COc1cccc(C(C)(O)c2nc(-c3cc4ccccc4o3)cs2)c1 (configuration not stated)	nt	24.9	-2.7	9.8	3.6	88.4*	96.0*
O=C(COc1ccc(S(=O)(=O)N2CCOCC2)cc1)N1CCc2ccccc2C1	0.5	2.1	5.7	1.8	-0.7	1.7	nt
CC(O)(c1ccc(F)c(F)c1)c1nc(-c2cccc(F)c2)cs1 (configuration not stated)	nt	15.6	-0.6	5.7	3.9	5.6	nt
S=C1NC[C@H](c2ccccc2)N1CCCCC1CCCCC1	-13.5	5.9	8.4	1.1	4.2	2.3	nt
N#Cc1c(C(F)(F)F)cc(-c2cccc(Cl)c2)[nH]c1=O	-10.5	8.1	-1.5	i	i	94.1*	89.3*
